Measurements published in ChEMBL document CHEMBL3860048 (J Med Chem, 2016).
The source made the active and inactive calls. The rule behind the calls is not given here. Where a SMILES comes first, the peptide text is derived from it. [ ]: non-standard residue; d: D form. Phe(3-F) = N[C@@H](Cc1cccc(F)c1)C(=O)O; Arg(Me) = CNC(=N)NCCC[C@H](N)C(=O)O; azaGly = NNC(=O)O

Assays:
[1] = Bioavailability in Sprague-Dawley rat plasma at 1 mg/kg, sc up to 24 hrs by LC/MS analysis; assay type: ADME, organism-based
Summary of the method: (§1)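 Single subcutaneous 1 mg/kg dose to SD rats (n=3 per group). Plasma drawn at 5, 10, 15, 30 min and 1, 2, 4, 8, 24 h. Proteins removed with 0.2% formic acid/methanol (1:4, v/v) plus acetonitrile, centrifuged, supernatant diluted in 0.4% aqueous formic acid, then measured by LC/MS. Noncompartmental analysis per rat, mean ± SD.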

[2] = Plasma concentration in Sprague-Dawley rat at 1 mg/kg, iv after 5 mins by LC/MS analysis; assay type: ADME, organism-based
Summary of the method: (§2)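 Single intravenous 1 mg/kg bolus to SD rats (n=3 per group). Blood sampled at 5, 10, 15, 30 min and 1, 2, 4, 8, 24 h. Plasma deproteinized with 0.2% formic acid/methanol (1:4, v/v) plus acetonitrile, spun 15,000 rpm for 5 min, supernatant treated with 0.4% aqueous formic acid and spun again, then quantified by LC/MS. Noncompartmental parameters per rat, reported as mean ± SD.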

[3] = Tmax in Sprague-Dawley rat plasma at 1 mg/kg, sc by LC/MS analysis; assay type: ADME, organism-based; summary of the method: as §1
[4] = MRT in Sprague-Dawley rat plasma at 1 mg/kg, sc by LC/MS analysis; assay type: ADME, organism-based; summary of the method: as §1
[5] = Volume of distribution in steady state in Sprague-Dawley rat plasma at 1 mg/kg, iv up to 24 hrs by LC/MS analysis; assay type: ADME, organism-based; conditions: read-out: Vdss; summary of the method: as §2
[6] = Total clearance in Sprague-Dawley rat plasma at 1 mg/kg, iv up to 24 hrs by LC/MS analysis; assay type: ADME, organism-based; summary of the method: as §2
[7] = test system: Rattus norvegicus; assay: Inhibition of testosterone levels in Crl:CD(SD) rat plasma assessed as plasma testosterone level <0.04 ng/ml at 30 pmol/hr, sc administered as continuous dosing through alzet osmotic pump for 1 week by radio-immunoassay; assay type: functional, organism-based
Summary of the method: (§3)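 Peptide dissolved in 50% DMSO at 3, 10, 30 or 100 µM, loaded into ALZET osmotic pumps for 3 to 100 pmol/h. Pumps implanted sc in 5 Crl:CD(SD) male rats. Plasma testosterone measured by RIA after 1 or 4 weeks. Values below the 0.04 ng/mL detection limit were treated as 0.04. Count of rats below the limit.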

[8] = test system: Rattus norvegicus; assay: Inhibition of testosterone levels in Crl:CD(SD) rat plasma assessed as plasma testosterone level <0.04 ng/ml at 30 pmol/hr, sc administered as continuous dosing through alzet osmotic pump for 4 weeks by radio-immunoassay; assay type: functional, organism-based; summary of the method: as §3
[9] = Conformational changes of the compound in distilled water assessed as decrease in beta-sheet content at 0.1 mg/ml by preliminary circular dichroism analysis; parameters: scale not given: the % may be the effect or the level left
[10] = Solubility of the compound in water at 20 mg/ml; assay type: physicochemical; conditions: buffer
[11] = MRT in Sprague-Dawley rat plasma at 1 mg/kg, iv by LC/MS analysis; assay type: ADME, organism-based; summary of the method: as §2
[12] = test system: Rattus norvegicus; assay: Inhibition of testosterone levels in CD(SD) rat assessed as plasma testosterone level <0.04 ng/ml at 0.01 nmol/hr, sc administered continuously for 6 days through alzet osmotic pump measured after 6 days by radio-immunoassay; assay type: functional, organism-based
[13] = target: KiSS-1 receptor (Rattus norvegicus, UniProt Q924U1); assay: Agonist activity at rat KISS1R expressed in CHO/dhfr cells assessed as increase in intracellular Ca2+ levels measured for 180 secs by Fluo 3-AM dye based FLIPR assay; assay type: functional, cell-based
Sequence of KiSS-1 receptor (Rattus norvegicus, UniProt Q924U1) (Q924U1 whole entry): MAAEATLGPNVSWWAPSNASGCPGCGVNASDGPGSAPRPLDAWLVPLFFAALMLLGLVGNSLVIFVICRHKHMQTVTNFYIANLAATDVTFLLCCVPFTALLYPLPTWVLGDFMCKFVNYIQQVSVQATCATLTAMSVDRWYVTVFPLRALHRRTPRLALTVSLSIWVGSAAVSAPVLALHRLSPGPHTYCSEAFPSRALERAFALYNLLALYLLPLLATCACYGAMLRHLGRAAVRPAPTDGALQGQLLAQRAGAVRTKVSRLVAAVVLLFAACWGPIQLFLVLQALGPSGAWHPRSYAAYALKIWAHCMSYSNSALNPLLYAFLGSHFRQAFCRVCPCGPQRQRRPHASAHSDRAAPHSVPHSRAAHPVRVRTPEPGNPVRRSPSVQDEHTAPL

[14] = test system: Rattus norvegicus; assay: Inhibition of testosterone levels in Crl:CD(SD) rat plasma assessed as plasma testosterone level <0.04 ng/ml at 10 pmol/hr, sc administered as continuous dosing through alzet osmotic pump for 1 week by radio-immunoassay; assay type: functional, organism-based; summary of the method: as §3
[15] = target: KiSS-1 receptor (Homo sapiens, UniProt Q969F8); assay: Agonist activity at human KISS1R expressed in CHO/dhfr cells assessed as increase in intracellular Ca2+ levels measured for 180 secs by Fluo 3-AM dye based FLIPR assay; assay type: functional, cell-based
Sequence of KiSS-1 receptor (Homo sapiens, UniProt Q969F8) (Q969F8 whole entry): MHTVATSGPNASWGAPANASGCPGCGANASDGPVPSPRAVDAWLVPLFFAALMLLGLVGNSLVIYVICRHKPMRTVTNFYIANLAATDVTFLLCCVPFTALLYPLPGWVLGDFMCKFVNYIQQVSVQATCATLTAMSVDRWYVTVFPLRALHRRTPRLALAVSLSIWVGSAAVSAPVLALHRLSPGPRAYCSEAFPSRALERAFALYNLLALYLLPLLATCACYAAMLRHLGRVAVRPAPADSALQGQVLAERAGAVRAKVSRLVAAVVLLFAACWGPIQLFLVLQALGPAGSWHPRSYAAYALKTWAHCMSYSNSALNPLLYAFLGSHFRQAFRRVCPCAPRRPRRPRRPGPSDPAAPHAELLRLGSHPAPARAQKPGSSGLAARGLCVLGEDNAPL
Summary of the method: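 CHO cells expressing human KISS1R; FLIPR recording of ligand-induced [Ca2+]i rise over time. Maximum response taken and expressed as percent of the response to a maximal concentration of metastin(45-54). EC50 = concentration giving half-maximal mobilization, from nonlinear regression of smoothed data. Reported as ratio to the metastin(45-54) EC50.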

[16] = test system: Rattus norvegicus; assay: Inhibition of testosterone levels in Crl:CD(SD) rat plasma assessed as plasma testosterone level <0.04 ng/ml at 3 pmol/hr, sc administered as continuous dosing through alzet osmotic pump for 1 week by radio-immunoassay; assay type: functional, organism-based; summary of the method: as §3
[17] = Cmax in Sprague-Dawley rat plasma at 1 mg/kg, sc by LC/MS analysis; assay type: ADME, organism-based; parameters: dose 1 mg/kg, route subcutaneous; summary of the method: as §1
[18] = Solubility of the compound in water up to 500 mg/ml; assay type: physicochemical; conditions: buffer
[19] = AUC (0 to 24 hrs) in Sprague-Dawley rat plasma at 1 mg/kg, sc by LC/MS analysis; assay type: ADME, organism-based; parameters: dose 1 mg/kg, time < 24 hr, route subcutaneous; summary of the method: as §1
[20] = AUC (0 to 24 hrs) in Sprague-Dawley rat plasma at 1 mg/kg, iv up to 24 hrs by LC/MS analysis; assay type: ADME, organism-based; parameters: dose 1 mg/kg, time < 24 hr, route intravenous; summary of the method: as §2
[21] = Inhibition of testosterone levels in sc dosed Crl:CD(SD) rat plasma assessed as compound dosing causing plasma testosterone level <0.04 ng/ml in all tested animals administered as continuous dosing through alzet osmotic pump for 1 to 4 weeks by radio-immunoassay; assay type: functional
[22] = test system: Rattus norvegicus; assay: Inhibition of testosterone levels in Crl:CD(SD) rat plasma assessed as plasma testosterone level <0.04 ng/ml at 100 pmol/hr, sc administered as continuous dosing through alzet osmotic pump for 1 week by radioimmunoassay; assay type: functional, organism-based; summary of the method: as §3
[23] = test system: Rattus norvegicus; assay: Inhibition of testosterone levels in Crl:CD(SD) rat plasma assessed as plasma testosterone level <0.04 ng/ml at 100 pmol/hr, sc administered as continuous dosing through alzet osmotic pump for 4 weeks by radioimmunoassay; assay type: functional, organism-based; summary of the method: as §3
[24] = test system: Rattus norvegicus; assay: Inhibition of testosterone levels in CD(SD) rat assessed as plasma testosterone level <0.04 ng/ml at 0.1 nmol/hr, sc administered continuously for 6 days through alzet osmotic pump measured after 6 days by radio-immunoassay; assay type: functional, organism-based

Row | bioavailability [1] [%] | concentration at 5 min [2] [ng/mL] | Tmax [3] [min] | MRT [4] [min] | Vd [5] [L/kg] | clearance [6] [mL/min/kg] | solubility [10] | MRT [11] [min] | EC50 [13] [µM] | EC50 [15] [µM] | Cmax [17] [ng/mL] | AUC(0-t) at 24 h [19] [ng·h/mL] | AUC(0-t) at 24 h [20] [ng·h/mL] | Structure (SMILES) | inhibition [7] | Activity [9] [%] | inhibition [12] | inhibition [14] | MED [21] [pmol/h] | further results
1 | 43.9 | 2850 | 19.8 | 72.6 | 0.403 | 10.8 | Soluble | 37.2 | 0.036 | 0.0052 | 342 | 679 | 1550 | CNC(=N)NCCC[C@H](NC(=O)[C@H](CC(C)C)NC(=O)NNC(=O)[C@H](Cc1ccccc1)NC(=O)[C@@H](NC(=O)[C@H](CC(N)=O)NC(=O)[C@@H]1C[C@@H](O)CN1C(=O)[C@@H](Cc1ccc(O)cc1)NC(C)=O)[C@@H](C)O)C(=O)N[C@@H](Cc1c[nH]c2ccccc12)C(N)=O [TAK-448] | Active | 21.9 | Active | Active | 30 | inhibition [8]: Active; inhibition [16]: Active; solubility [18]: Soluble
2 | 94.5 | 2630 | 23.4 | 65.4 | 0.406 | 12.8 | Insoluble | 31.8 | 0.02 | 0.00047 | 703 | 1260 | 1330 | CNC(=N)NCCC[C@H](NC(=O)[C@H](CC(C)C)NC(=O)NNC(=O)[C@H](Cc1cccc(F)c1)NC(=O)[C@@H](NC(=O)[C@H](CC(N)=O)NC(=O)[C@H](CCC(=O)O)NC(=O)[C@@H](Cc1ccc(O)cc1)NC(C)=O)[C@@H](C)O)C(=O)N[C@@H](Cc1c[nH]c2ccccc12)C(N)=O (Ac-[dY]ENT[Phe(3-F)][azaGly]L[Arg(Me)]W-NH2) | Active |  | Active | Active |  | 
3 |  |  |  |  |  |  | Soluble |  |  |  | 100 |  |  | CNC(=N)NCCC[C@H](NC(=O)[C@H](CC(C)C)NC(=O)NNC(=O)[C@H](Cc1ccccc1)NC(=O)[C@@H](NC(=O)[C@H](CC(N)=O)NC(=O)[C@@H](Cc1c[nH]c2ccccc12)NC(=O)[C@@H](Cc1ccc(O)cc1)NC(C)=O)[C@@H](C)O)C(=O)N[C@@H](Cc1c[nH]c2ccccc12)C(N)=O | Active | 34.8 |  |  | 100 | inhibition [22]: Active; inhibition [23]: Active; inhibition [24]: Active
